High-throughput results (PubChem BioAssay)
The list is not random: actives were taken first. Their share in the collection is about 9.6%.
Lmaj promast: reduces viability of Leishmania major promastigotes. AID 1063. inhibition, % at 10 µM. resazurin fluorescence viability. hit rate 9% among 200,000; in the data active = inhibition above about 50%;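 note: promastigotes grown with compound for 44 hours at 28 °C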
PMI act satM6P: activators of human phosphomannose isomerase at near-saturating mannose 6-phosphate. P34949. coupled PMI enzyme assay, resazurin fluorescence, 20 min; active compounds read high; 1 = untreated enzyme, 0 = substrate-free blank. activation factor at 20 µM. hit rate 0.34% among 190,000. AID 1216;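 active = activation factor of 2 or more at 20 µM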
Target sequence (P34949 whole entry, looked up): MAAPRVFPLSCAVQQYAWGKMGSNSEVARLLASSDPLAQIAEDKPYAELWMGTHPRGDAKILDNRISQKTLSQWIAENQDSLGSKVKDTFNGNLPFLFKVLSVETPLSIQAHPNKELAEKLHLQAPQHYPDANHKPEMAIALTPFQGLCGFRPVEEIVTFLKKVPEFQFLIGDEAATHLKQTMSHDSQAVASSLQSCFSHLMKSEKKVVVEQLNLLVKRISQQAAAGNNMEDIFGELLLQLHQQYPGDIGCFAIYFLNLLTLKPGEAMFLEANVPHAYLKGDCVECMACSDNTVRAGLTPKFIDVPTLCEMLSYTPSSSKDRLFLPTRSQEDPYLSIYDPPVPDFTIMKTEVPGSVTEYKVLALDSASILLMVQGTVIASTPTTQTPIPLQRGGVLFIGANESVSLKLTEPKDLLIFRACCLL
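Material: human phosphomannose isomerase with PGI, G6PDH, diaphorase coupling enzymes / Reagent: Man-6-P substrate 1.0 mM / Dosing: single compound dose of 20 µM, 1% DMSO final / Incubation: enzyme reaction with compound 20 min at room temperature / Signal: resorufin fluorescence (Ex 544/Em 590 nm) from resazurin via diaphorase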
HCT116 PTEN-null: suppresses growth of cells with PTEN deletion | HCT116 PTEN-null viability, CellTiter-Glo, 60 h; active compounds read low | viability, % at 10 µM | hit rate 1.2% among 140,000;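 active = viability at or below a set limit, 4 SD under the median of all tested compounds, cut at about 3.7% in these data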;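 note: PTEN knockout HCT116 line with beta catenin targeted HCT116 as companion control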
PMI activator: activators of human phosphomannose isomerase; purified human PMI, coupled resazurin fluorescence, 20 min; active compounds read high; 1 = vehicle control, 0 substrate-free wells; AID 1214; P34949; hit rate 0.005% among 190,000; activation factor at 20 µM;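 active = activation factor of 2 or more at 20 µM, relative to plate controls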
HCT116 bCat-KO: beta-catenin-lacking colon tumor cell growth suppression. viability, % at 10 µM. hit rate 1.5% among 140,000. HCT116 beta-catenin knockout viability, CellTiter-Glo, 60 h; active compounds read low;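 active = viability at or under a set limit, the compound median less 4 SD, cut at about 6% in these data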;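 note: 0% = Hyamine 1622 control at 20 µM and 100% = untreated cell control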
Starred values were filed as active, the others as inactive; nt = no result given.

SMILES	Lmaj promast	PMI act satM6P	HCT116 PTEN-null	PMI activator	HCT116 bCat-KO
C=CCNCC#CCOc1ccc(OC)cc1	99*	0.9	94	0.9	90
CCS(=O)(=O)N1CCCC(C(=O)NCCN2CCC(Cc3ccccc3)CC2)C1 (configuration not stated)	90*	0.9	88	0.9	88
COC(=O)c1ccc(-n2c(C)cc(C(=O)CSc3cccc[n+]3[O-])c2C)cc1	98*	1.1	nt	1.1	nt
COCC(=O)OCC(=O)Nc1cc(C)c(C)cc1[N+](=O)[O-]	55*	0.8	98	1.1	100
Cc1c(C)n(CC(O)CN2CCCCCC2)c2ccccc12 (configuration not stated)	99*	1	70	1	80
CCCN(CCC)S(=O)(=O)c1ccc(C(=O)Nc2nc3c(s2)CCc2ccccc2-3)cc1	5	1	2.9*	1	3.1*
COc1ccccc1N1CCN(C(=O)C2CCC(Cn3c(=S)[nH]c4ccccc4c3=O)CC2)CC1 (configuration not stated)	64*	1	31	0.9	32
O=C(NC1CCCCC1)N(C1=NCCCCC1)c1ccc(Br)cc1	24	1	90	1	89
OCC1(Cc2ccc(Cl)cc2)CCN(Cc2ccc3nsnc3c2)CC1	88*	0.8	nt	0.8	nt
Cc1ccc2c(c1)SC1=NC(c3ccccc3)(C(F)(F)F)NC(=O)N12 (configuration not stated)	1	1	81	1.1	85
C=CCOc1c(CNc2nccs2)cccc1OCC	4	0.8	90	0.8	93
N#Cc1c2c(c(NCc3ccco3)n3c1nc1ccccc13)CCC2	8	0.5	92	0.9	89
COc1ccc(CN2CCN(CCc3ccccc3)C(CCO)C2)c(O)c1 (configuration not stated)	87*	0.7	nt	0.8	nt
CCCCNC(=O)NS(=O)(=O)c1ccc(NS(=O)(=O)c2ccccc2)cc1	-4	0.9	108	1	101
O=C(COc1ccccc1)Nn1cnc2ccccc21	-1	1	98	1	89
CC(C)n1c(-c2ccccc2)nc(=S)c2c1CCCC2	-4	1	100	1	88
O=C(NNC(=O)c1ccc(NC(=O)c2ccccc2)cc1)c1ccccc1	-3	1	nt	1.1	nt
Cc1csc(NC(=O)CSc2nnc(NC(=O)COc3ccccc3)s2)n1	51*	1.2	101	1.1	92
O=C(CSc1nnc2c3ccccc3c3ccccc3c2n1)Nc1ccccc1F	17	1	1.9*	1.2	2.2*
Cc1ccc(-c2cc(NC(=O)CCl)n(-c3ccccc3)n2)cc1	100*	1	2.0*	1	2.6*
Cn1c(C(=O)NC2CC2)cc(=O)n(C)c1=O	-9	1	nt	1	nt
COCCNC(=S)NC1CC2CCC(C1)N2Cc1ccccc1 (configuration not stated)	15	0.8	nt	0.9	nt
C(=C\c1ccccc1)/CN1CCN(c2ncnc3c2oc2ccccc23)CC1	57*	0.9	20	0.9	11
Cc1cc(Cl)ccc1OCCCC(=O)NO	4	1	77	1	67
OCC1(Cc2ccccc2)CCN(Cc2cnc(-c3ccc(Cl)cc3)nc2)CC1	-4	0.9	nt	0.8	nt
SMILES	Lmaj promast	PMI act satM6P	HCT116 PTEN-null	PMI activator	HCT116 bCat-KO
Cc1ccc(C)c(NC(=S)N2CCCCCC2)c1	-6	0.9	101	1	92
Cc1nc(C)n(CC(O)COc2ccc3c(c2)CCC3)n1 (configuration not stated)	-4	1	94	0.9	95
CCS(=O)(=O)c1ccc(-c2csc(-c3ccccc3)n2)c(Cl)c1Cl	7	0.9	77	0.9	76
Cc1ccc2cccc(Oc3nnnn3-c3ccccc3)c2n1	8	1	84	0.9	91
O=C(Nc1ccc2snnc2c1)Nc1cccc2ccccc12	100*	0.8	4	0.8	9
O=C(CSc1ccccn1)N1CCc2ccccc21	-3	1.1	nt	1.1	nt
CC(Sc1ccccc1)C(=O)N(CCC#N)Cc1cccnc1 (configuration not stated)	7	1	nt	1.1	nt
COc1ccc(-n2c(C)cc(C(=O)CN3CCC(C)CC3)c2C)cc1	92*	1	nt	1	nt
S=C(NCC1CCCO1)N1CCN(Cc2ccccc2)CC1 (configuration not stated)	-8	0.9	nt	0.8	nt
Nc1nc2n(n1)C(c1ccccc1)CC(c1ccc(F)cc1)N2 (configuration not stated)	-5	0.9	88	1	85
Cc1cc(C)nc(N2CCC(C(=O)NCc3ccccc3)CC2)n1	-6	1	90	1	89
Cc1cc(C)c2c(N)c(C(=O)Nc3ncc(C)s3)sc2n1	68*	1	75	1	72
CCN(CC#CCC(O)(c1ccccc1)C1CCCC1)C(C)C (configuration not stated)	68*	1	91	0.9	83
CCOC(=O)CCN(Cc1cccs1)S(=O)(=O)c1ccc(Cl)cc1	97*	1	80	0.9	87
Cc1cc(C)c2c(NC(=O)CCl)nn(C)c2n1	6	1	nt	1.1	nt
CCN1CCN(C(=O)c2ccccc2N(Cc2ccccc2)S(C)(=O)=O)CC1	-6	1	102	0.9	104
COc1cc2c(cc1OC)C1C(C(=O)Nc3ccccc3N3CCN(C)CC3)c3ccccc3C(=O)N1CC2 (configuration not stated)	6	1	nt	1.1	nt
CCCCCCCCSc1nnc(CSc2nc3nc(C)cc(C)n3n2)o1	67*	1	55	1	42
COCCNc1nc(-c2ccccc2)nc2ccccc12	84*	nt	nt	nt	nt
CCn1cc(CNC(=O)c2cc(-c3cc(OC)ccc3OC)nc3ccccc23)c(C)n1	56*	0.9	88	0.9	92
Cc1ccc(OCC(=O)N/N=C/c2ccc([N+](=O)[O-])o2)cc1	100*	1.2	108	1.1	90
Cc1sc(NC(=S)NC(=O)C2CCCCC2)c(C(N)=O)c1C	63*	0.9	98	0.9	96
COc1ccc(C2/C(=C(/O)c3ccccc3)C(=O)C(=O)N2CC(C)O)c(OC)c1 (configuration not stated)	1	0.9	104	1	104
Cc1c(Cl)cccc1Nc1nc(N)nc(CN2CCc3ccccc3C2)n1	89*	1.1	53	0.9	64
Brc1ccc(/C=N/Nc2ccccc2)cc1	8	2.4*	96	1.4	97
CCC(C)[C@@H](C(=O)Nc1ccc2c(c1)OCO2)N1Cc2ccccc2C1=O (some centres not stated)	61*	0.8	84	0.9	83
O=C(CN(c1cccc([N+](=O)[O-])c1)S(=O)(=O)c1ccccc1)NCc1ccccc1	96*	0.8	104	0.8	91
O=C(c1cnn2c(C(F)(F)F)cc(-c3ccccc3)nc12)N1CCCCC1c1cccnc1 (configuration not stated)	52*	0.9	nt	0.8	nt
Nc1cnccc1C(=O)O	-7	0.4	nt	0.7	nt
